Consider 23 molecules from ChEMBL document CHEMBL1152910, “Synthesis and structure-activity relationships of phenothiazine carboxylic acids having pyrimidine-dione as novel histamine H(1) antagonists” (Bioorg Med Chem Lett, 2009).

For data set [1], the target named is T1, Histamine H1 receptor (Homo sapiens, UniProt P35367). The data set is described as follows: Displacement of [3H]pyrilamine from human recombinant histamine H1 receptor expressed in CHOK1 cells by scintillation counting. The data set is classed as cell-based, CHO-K1. A general note: Loss of bound radioactivity is the signal in a displacement assay; it reports binding, not function.
T1 sequence (P35367 whole entry): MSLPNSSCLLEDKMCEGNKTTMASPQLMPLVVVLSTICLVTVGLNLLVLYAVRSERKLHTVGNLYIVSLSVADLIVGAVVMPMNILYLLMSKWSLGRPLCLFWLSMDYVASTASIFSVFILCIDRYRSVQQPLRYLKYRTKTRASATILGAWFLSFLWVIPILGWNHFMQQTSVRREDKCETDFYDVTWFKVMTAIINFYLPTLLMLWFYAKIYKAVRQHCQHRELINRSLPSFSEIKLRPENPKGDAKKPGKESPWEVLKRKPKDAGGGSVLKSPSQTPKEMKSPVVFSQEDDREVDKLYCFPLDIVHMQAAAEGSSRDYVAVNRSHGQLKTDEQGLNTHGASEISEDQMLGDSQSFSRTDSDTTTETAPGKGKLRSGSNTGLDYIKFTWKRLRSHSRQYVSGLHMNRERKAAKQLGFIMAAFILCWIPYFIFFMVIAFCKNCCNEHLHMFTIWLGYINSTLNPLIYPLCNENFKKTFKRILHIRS

Data set [2] is described as follows: Apparent permeability from apical to basolateral side of human Caco-2 cells after 120 mins. Background: Caco-2 cells form a polarised layer with tight junctions and transporters.
Data set [3] can be described thus: Protein binding in rat by equilibrium dialysis. The data set is classed as ADME, organism-based. Particulars: read-out: PB (converted). The gist of the method:
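Protein binding (%) determined by equilibrium dialysis.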
(Equilibrium dialysis compares concentrations on both sides of a semipermeable membrane.)

For data set [4], the species on record is Mus musculus. Description: animal or person. Particulars: ddY, route oral. The data set is classed as functional.
Data set [5] in a line: Oral bioavailability in rat. Particulars: in vivo. The data set is classed as ADME, organism-based.
The test system of data set [6] is Mus musculus. The data set is described as follows: Antiinflammatory activity in BALB/c mouse model assessed as inhibition of ovalbumin-induced ear swelling at 10 mg/kg, po administered 60 mins before ovalbumin challenge measured 1 hr after elicitation by immediate type reaction assay. The class given is functional. A digest of the protocol:
(§1)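 Female BALB/c mice, 8 weeks old, sensitized by i.p. OVA with alum; two weeks later compound suspended in 0.5% MC given orally 60 min before OVA injection into the ear.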

Data set [7] concerns Mus musculus. The data set is described as follows: Antiinflammatory activity in BALB/c mouse model assessed as inhibition of ovalbumin-induced ear swelling at 10 mg/kg, po administered 60 mins before ovalbumin challenge measured 24 hrs after elicitation by late type reaction assay. The data set is classed as functional. A digest of the protocol:
as §1

Data set [8] deals with T1, Histamine H1 receptor. Description: Inhibition of histamine H1 receptor.
Data set [9] concerns Mus musculus. Description: In vivo antihistaminic activity at histamine H1 receptor in ddY mouse assessed as inhibition of histamine-induced skin vascular permeability at 10 mg/kg, po administered 1 hr before histamine challenge measured after 30 mins by Evan's blue staining. The class given is functional.
For data set [10], the system named is Mus musculus. Description: Antiinflammatory activity in BALB/c mouse model assessed as inhibition of ovalbumin-induced ear swelling at 30 mg/kg, po administered 60 mins before ovalbumin challenge measured 1 hr after elicitation by immediate type reaction assay. The data set is classed as functional. The gist of the method: as §1
Data set [11] concerns Mus musculus. The data set is described as follows: Antiinflammatory activity in BALB/c mouse model assessed as inhibition of ovalbumin-induced ear swelling at 30 mg/kg, po administered 60 mins before ovalbumin challenge measured 24 hrs after elicitation by late type reaction assay. The class given is functional. The gist of the method: as §1
In data set [12] the test system is Mus musculus. Description: Antiinflammatory activity in po dosed BALB/c mouse model assessed as inhibition of ovalbumin-induced ear swelling administered 60 mins before ovalbumin challenge measured 1 hr after elicitation by immediate type reaction assay. The class given is functional, organism-based. The gist of the method:
as §1

Data set [13] relates to Mus musculus. The data set is described as follows: Antiinflammatory activity in po dosed BALB/c mouse model assessed as inhibition of ovalbumin-induced ear swelling administered 60 mins before ovalbumin challenge measured 24 hrs after elicitation by late type reaction assay. The class given is functional, organism-based. A digest of the protocol: as §1

By IC50 is commonly meant the midpoint of a concentration-inhibition curve. A word on the Papp A→B: it is the apparent permeability from the apical to the basolateral side of a cell layer. As for `Cn1c(N2CCCN(CCCN3c4ccccc4Sc4ccc(OCC(=O)O)cc43)CC2)cc(=O)n(C)c1=O`, on Histamine H1 receptor [1], the IC50 turned out to be 88 nM. Further, the apical-to-basolateral permeability (Papp A→B) at 2 h in [2] stood at 0.5 ×10⁻⁶ cm/s. Further, the fraction unbound in [3] was 0.047.
In the case of `Cn1c(N2CCCN(CCCN3c4ccccc4Sc4c(C(=O)O)cccc43)CC2)cc(=O)n(C)c1=O`, the half-inhibitory concentration (IC50) at Histamine H1 receptor [1] was > 500 nM. Moreover, the Papp A→B at 2 h in data set [2] was found to be 0.5 ×10⁻⁶ cm/s.
The term inhibition in vivo denotes the drop in the measured response relative to a control, in per cent. As a reminder, the bioavailability is dose-corrected exposure relative to a reference, in per cent. For the molecule `Cn1c(C2=CCN(CCCN3c4ccccc4Sc4ccc(CC(=O)O)cc43)CC2)cc(=O)n(C)c1=O`, the IC50 on Histamine H1 receptor [1] was 41 nM. Moreover, the Papp A→B at 2 h in data set [2] is 4.7 ×10⁻⁶ cm/s. Also, in the data set filed under Mus musculus [4], the inhibition in vivo at 3 mg/kg was 82%. For the same molecule, the bioavailability in [5] worked out at 30%. In addition, the results for the inhibition in vivo at 10 mg/kg with Mus musculus [6] and in the data set with Mus musculus [7] were 86% and 12%, respectively.
For the molecule `C[C@]12C=CC(=O)C=C1CC[C@@H]1[C@@H]2[C@@H](O)C[C@@]2(C)[C@H]1CC[C@]2(O)C(=O)CO` [PREDNISOLONE], the inhibition in vivo at 10 mg/kg turned out to be 22% with Mus musculus [6] and 81% with Mus musculus [7].
As to `Cn1c(NCCCN2CCC(CN3c4ccccc4Sc4ccc(C(=O)O)cc43)CC2)cc(=O)n(C)c1=O`, the IC50 on Histamine H1 receptor [1] was 46 nM. Besides, in data set [2], the Papp A→B at 2 h worked out at 0.4 ×10⁻⁶ cm/s.
On to `Cn1c(NCCCN2CCC(Oc3ccc(Cl)cc3C(=O)O)CC2)cc(=O)n(C)c1=O`, for which, on Histamine H1 receptor [8], the half-inhibitory concentration (IC50) is > 1000 nM.
Regarding `Cn1c(N2CCN(CCCCN3c4ccccc4Sc4ccc(C(=O)O)cc43)CC2)cc(=O)n(C)c1=O`, the half-maximal inhibitory concentration (IC50) on Histamine H1 receptor [1] was 35 nM. In [2], the Papp A→B at 2 h is 20.3 ×10⁻⁶ cm/s. In addition, the inhibition in vivo at 10 mg/kg with Mus musculus [9] came to 43%. Also, the fraction unbound in data set [3] is 0.001. Further, the bioavailability in [5] was 16%.
`CN1CCC(=C2c3ccccc3CC(=O)c3sccc32)CC1.O=C(O)/C=C/C(=O)O` [KETOTIFEN FUMARATE]: the apical-to-basolateral permeability (Papp A→B) at 2 h in data set [2] came to 11.1 ×10⁻⁶ cm/s. The inhibition in vivo at 3 mg/kg in the data set filed under Mus musculus [4] came out at 98%. In addition, the inhibition in vivo at 10 mg/kg with Mus musculus [6] was 119%; in the data set on Mus musculus [7], 3%. For the same molecule, the inhibition in vivo at 30 mg/kg in the data set with Mus musculus [10] is 106%; with Mus musculus [11], -4%.
With `Cn1c(N2CCCN(CCCN3c4ccccc4Sc4cccc(C(=O)O)c43)CC2)cc(=O)n(C)c1=O`, the IC50 at Histamine H1 receptor [1] is > 500 nM. Besides, in [2], the Papp A→B at 2 h stood at 0.5 ×10⁻⁶ cm/s.
For `Cn1c(N2CCCN(CCCN3c4ccccc4Sc4ccc(/C=C\C(=O)O)cc43)CC2)cc(=O)n(C)c1=O` the same measures were 323 nM and 7.1 ×10⁻⁶ cm/s.
In the case of `CC(C(=O)O)c1ccc2c(c1)N(CCCN1CCCN(c3cc(=O)n(C)c(=O)n3C)CC1)c1ccccc1S2` (centres undefined), the IC50 at Histamine H1 receptor [1] was determined as 72 nM. Besides, in data set [2], the Papp A→B at 2 h is 6.9 ×10⁻⁶ cm/s. Moreover, in the data set filed under Mus musculus [4], the inhibition in vivo at 3 mg/kg came out at 79%. The fraction unbound in data set [3] is 0.022. Further, in [5], the bioavailability worked out at 10%.
With `CN(CCCN1CCC(CN2c3ccccc3Sc3ccc(C(=O)O)cc32)CC1)c1cc(=O)n(C)c(=O)n1C`, the half-inhibitory concentration (IC50) at Histamine H1 receptor [1] was 53 nM. Further, the Papp A→B at 2 h in data set [2] amounted to 0.6 ×10⁻⁶ cm/s.
On to `Cn1c(N2CCCN(CCCN3c4ccccc4Sc4ccc(CCC(=O)O)cc43)CC2)cc(=O)n(C)c1=O`, for which, on Histamine H1 receptor [1], the IC50 came out at 69 nM. For the same molecule, the Papp A→B at 2 h in data set [2] was found to be 7.7 ×10⁻⁶ cm/s. The inhibition in vivo at 3 mg/kg in the data set filed under Mus musculus [4] came out at 51%. Further, the fraction unbound in data set [3] was 0.012. In data set [5], this molecule registered a bioavailability of 7%. Besides, the inhibition in vivo at 10 mg/kg came out at 79% in the data set on Mus musculus [6] and 49% with Mus musculus [7].
As for `CC(C)(C(=O)O)c1ccc(C(O)CCCN2CCC(C(O)(c3ccccc3)c3ccccc3)CC2)cc1` (centres undefined) [FEXOFENADINE], the values for the inhibition in vivo at 10 mg/kg in the data set with Mus musculus [6] and with Mus musculus [7] were 61% and 6%, respectively.
Regarding `CCC(C(=O)O)c1ccc2c(c1)N(CCCN1CCCN(c3cc(=O)n(C)c(=O)n3C)CC1)c1ccccc1S2` (centres undefined), the 50% inhibitory concentration (IC50) at Histamine H1 receptor [1] stood at 41 nM. Besides, the apparent permeability from apical to basolateral (Papp A→B) at 2 h in data set [2] was determined as 22.3 ×10⁻⁶ cm/s. Besides, the inhibition in vivo at 3 mg/kg in the data set listed under Mus musculus [4] is 51%. The bioavailability in data set [5] worked out at 14%.
In the case of `Cn1c(N2CCN(CCCN3c4ccccc4Sc4ccc(C(=O)O)cc43)CC2)cc(=O)n(C)c1=O`, the IC50 on Histamine H1 receptor [1] amounted to 37 nM. The Papp A→B at 2 h in [2] was 9.9 ×10⁻⁶ cm/s. For the same molecule, the inhibition in vivo at 10 mg/kg in the data set on Mus musculus [9] worked out at 39%; in the data set with Mus musculus [6], 47%; with Mus musculus [7], 65%. For the same molecule, the fraction unbound in data set [3] is 0.006. Besides, the bioavailability in data set [5] was 17%.
Turning to `Cn1c(N2CCCN(CCCN3c4ccccc4Sc4ccc(CC(=O)O)cc43)CC2)cc(=O)n(C)c1=O`, the 50% inhibitory concentration (IC50) at Histamine H1 receptor [1] is 23 nM. The Papp A→B at 2 h in data set [2] worked out at 5.5 ×10⁻⁶ cm/s. In addition, the inhibition in vivo at 3 mg/kg in the data set listed under Mus musculus [4] amounted to 53%. Also, the fraction unbound in [3] is 0.051. The bioavailability in data set [5] was 19%. Further, the figures for the inhibition in vivo at 10 mg/kg in the data set on Mus musculus [6] and in the data set on Mus musculus [7] were 16% and 12%, respectively.
For the molecule `Cn1c(N2CCCN(CCCN3c4ccccc4Sc4ccc(C(C)(C)C(=O)O)cc43)CC2)cc(=O)n(C)c1=O`, the IC50 on Histamine H1 receptor [1] stood at 123 nM. In data set [2], the apparent permeability from apical to basolateral (Papp A→B) at 2 h stood at 9.9 ×10⁻⁶ cm/s. Further, the fraction unbound in [3] is 0.045.
For `Cn1c(N2CCN(CCCN3c4ccccc4Sc4ccc(CC(=O)O)cc43)CC2)cc(=O)n(C)c1=O`, the concentration for half-maximal inhibition (IC50) on Histamine H1 receptor [1] turned out to be 40 nM. The apical-to-basolateral permeability (Papp A→B) at 2 h in data set [2] amounted to 12.3 ×10⁻⁶ cm/s. For the same molecule, the inhibition in vivo at 3 mg/kg in the data set filed under Mus musculus [4] came to 61%. Moreover, the fraction unbound in data set [3] is 0.022. In data set [5], the bioavailability is 27%. In addition, the inhibition in vivo at 10 mg/kg in the data set on Mus musculus [6] is 73%; with Mus musculus [7], 64%. Besides, the inhibition result with Mus musculus [12] and with Mus musculus [13] was “Dose-dependent effect” each time.
On to `Cn1c(N2CCN(CCCN3c4ccccc4Sc4ccc(CCC(=O)O)cc43)CC2)cc(=O)n(C)c1=O`, for which the IC50 on Histamine H1 receptor [1] came to 105 nM. Moreover, the Papp A→B at 2 h in data set [2] stood at 5.1 ×10⁻⁶ cm/s. Further, the inhibition in vivo at 3 mg/kg in the data set listed under Mus musculus [4] came out at 51%. Also, the fraction unbound in data set [3] is 0.001. The bioavailability in data set [5] amounted to 51%.
For the molecule `Cn1c(N2CCCN(CCCN3c4ccccc4Sc4ccc(C(=O)O)cc43)CC2)cc(=O)n(C)c1=O`, the half-inhibitory concentration (IC50) on Histamine H1 receptor [1] amounted to 23 nM. In addition, the Papp A→B at 2 h in data set [2] amounted to 4.7 ×10⁻⁶ cm/s. In addition, the inhibition in vivo at 3 mg/kg in the data set listed under Mus musculus [4] came to 14%. The fraction unbound in data set [3] is 0.012. The same molecule gave a bioavailability in data set [5] of 7%. The inhibition in vivo at 10 mg/kg came to 50% with Mus musculus [6] and 53% in the data set with Mus musculus [7].
For `Cn1c(NCCCN2CCC(Oc3ccc(Cl)c(Cl)c3)CC2)cc(=O)n(C)c1=O`, the IC50 came to 58 nM against Histamine H1 receptor [8] and 28 nM at Histamine H1 receptor [1]. The Papp A→B at 2 h in data set [2] stood at 4.2 ×10⁻⁶ cm/s. Further, in the data set with Mus musculus [9], the inhibition in vivo at 10 mg/kg was found to be 69%. In data set [3], the fraction unbound was 0.166. In data set [5], the bioavailability amounted to 25%. For the same molecule, the inhibition in vivo at 30 mg/kg in the data set with Mus musculus [10] stood at 72%; in the data set with Mus musculus [11], 61%.
Consider `Cn1c(N2CCN(CCN3c4ccccc4Sc4ccc(C(=O)O)cc43)CC2)cc(=O)n(C)c1=O`, for which, on Histamine H1 receptor [1], the IC50 was 124 nM. In addition, the Papp A→B at 2 h in data set [2] is 4.9 ×10⁻⁶ cm/s.
